The text below walks through data of ChEMBL document CHEMBL4311973, “Synthesis of cinnamic acid derivatives and leishmanicidal activity against Leishmania braziliensis” (Eur J Med Chem, 2019).

The source made the active and inactive calls. The rule behind the calls is not given here.

A short description of series [1]: Solubility of compound in 0.1% DMSO by light microscopy. It counts as physicochemical. A digest of the protocol:
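Compounds taken up in aqueous 5% DMSO, diluted in RPMI to 10 µM (final DMSO 0.1%), and inspected by light microscopy for crystal formation.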

Series [2] concerns RAW264.7. As to the kind of experiment: Cytotoxicity against […] RAW264.7 cells assessed as reduction in cell viability at 10 uM incubated for 48 hrs by resazurin staining based assay. As to conditions: raw264.7, 48 h. A digest of the protocol: (§1)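 RAW 264.7 macrophages treated 48 h with compound in RPMI (final DMSO 0.1%); survival measured by resazurin viability assay. Screening at 10 µM, IC50 range 1–80 µM. Controls amphotericin B 3.125 µg/mL and 0.1% DMSO; three independent experiments in internal quadruplicate.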

Series [3] deals with Leishmania braziliensis. As to the kind of experiment: Antileishmanial activity against Leishmania braziliensis MHOM/BR/75/M2904 promastigotes assessed as reduction in cell viability at 10 uM incubated for 48 hrs by resazurin staining based assay. The format is functional, organism-based. Summed up:
(§2)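 Log-phase promastigotes exposed 48 h to compound in RPMI (final DMSO 0.1%); survival read by resazurin relative to DMSO. Screening at 10 µM; IC50 runs at 1–80 µM. Amphotericin B 3.125 µg/mL and 0.1% DMSO as controls; quadruplicate wells, two or three independent experiments; significance by one-way ANOVA with Dunnett post-test.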

Series [4] concerns Leishmania braziliensis. The series can be described thus: Antileishmanial activity against Leishmania braziliensis MHOM/BR/75/M2904 amastigotes infected in […] cells assessed as cell viability at 10 uM incubated for 48 hrs by resazurin staining based assay (reference value: 10.71 %). It counts as functional.
In series [5] the test system is RAW264.7. The series can be described thus: Cytotoxicity against […] RAW264.7 cells assessed as reduction in cell viability at 3.125 ug/ml incubated for 48 hrs by resazurin staining based assay. The settings on record: raw264.7, 48 h. Summed up: as §1
In series [6] the test system is Leishmania braziliensis. As to the kind of experiment: Induction of autophagy in Leishmania braziliensis MHOM/BR/75/M2904 amastigotes infected in […] RAW264.7 cells incubated for 48 hrs by transmission electron microscopy. The format is functional, organism-based. Summed up: (§3)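 Infected macrophage cultures treated with compound or DMSO control, then examined by transmission electron microscopy for parasite morphology within parasitophorous vacuoles (lobulation, multimembrane vesicles, chromatin fragments).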

The subject of series [7] is Leishmania braziliensis. As to the kind of experiment: Antileishmanial activity against Leishmania braziliensis MHOM/BR/75/M2904 amastigotes infected in […] cells assessed as cell viability at 80 uM incubated for 48 hrs by resazurin staining based assay (reference value: 10.71 %). It counts as functional.
Series [8] concerns Leishmania braziliensis. As to the kind of experiment: Antileishmanial activity against Leishmania braziliensis MHOM/BR/75/M2904 amastigotes infected in […] cells assessed as reduction in cell viability incubated for 48 hrs by resazurin staining based assay. The format is functional, organism-based. As to conditions: MHOM/BR/75/M2904, RAW264.7, 48 h.
The test system of series [9] is Leishmania braziliensis. As to the kind of experiment: Antileishmanial activity against Leishmania braziliensis MHOM/BR/75/M2904 amastigotes infected in […] cells assessed as cell viability at 20 uM incubated for 48 hrs by resazurin staining based assay (reference value: 10.71 %). It counts as functional.
The nature of series [10]: Selectivity index, ratio of IC50 of cytotoxicity against […] RAW264.7 cells to IC50 of antileishmanial activity against Leishmania braziliensis MHOM/BR/75/M2904 amastigotes infected in […] RAW264.7 cells. It counts as toxicity, cell-based. The settings on record: read-out: Ratio IC50. A digest of the protocol:
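Selectivity index from IC50 on RAW 264.7 macrophages over IC50 against intracellular amastigotes, both after 48 h by resazurin.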

Series [11] concerns Leishmania braziliensis. As to the kind of experiment: Antileishmanial activity against Leishmania braziliensis MHOM/BR/75/M2904 promastigotes assessed as reduction in cell viability incubated for 48 hrs by resazurin staining based assay. The format is functional, organism-based. As to conditions: MHOM/BR/75/M2904, 48 h. Summed up:
as §2

Series [12] has as its system Leishmania braziliensis. The series can be described thus: Antileishmanial activity against Leishmania braziliensis MHOM/BR/75/M2904 amastigotes infected in […] cells assessed as cell viability at 2.5 uM incubated for 48 hrs by resazurin staining based assay (reference value: 10.71 %). It counts as functional.
The subject of series [13] is Leishmania braziliensis. The series can be described thus: Induction of apoptosis in Leishmania braziliensis MHOM/BR/75/M2904 amastigotes infected in […] RAW264.7 cells incubated for 48 hrs by transmission electron microscopy. It counts as functional, organism-based. A digest of the protocol:
as §3

For series [14], the system named is Leishmania braziliensis. As to the kind of experiment: Antileishmanial activity against Leishmania braziliensis MHOM/BR/75/M2904 amastigotes infected in […] cells assessed as cell viability at 30 uM incubated for 48 hrs by resazurin staining based assay (reference value: 10.71 %). It counts as functional.
Series [15] concerns RAW264.7. The series can be described thus: Cytotoxicity against […] RAW264.7 cells assessed as reduction in cell viability incubated for 48 hrs by resazurin staining based assay. The settings on record: Mus musculus, RAW264.7, 48 h. Summed up: as §1
For series [16], the system named is Leishmania braziliensis. The series can be described thus: Antileishmanial activity against Leishmania braziliensis MHOM/BR/75/M2904 amastigotes infected in […] cells assessed as cell viability at 40 uM incubated for 48 hrs by resazurin staining based assay (reference value: 10.71 %). It counts as functional.
The test system of series [17] is Leishmania braziliensis. The series can be described thus: Cell cycle arrest in Leishmania braziliensis MHOM/BR/75/M2904 amastigotes infected in […] cells assessed as lobulated cell bodies incubated for 48 hrs by transmission electron microscopy. It counts as functional, organism-based. Summed up:
as §3

Series [18] has as its system Leishmania braziliensis. The series can be described thus: Antileishmanial activity against Leishmania braziliensis MHOM/BR/75/M2904 amastigotes infected in […] cells assessed as cell viability at 5 uM incubated for 48 hrs by resazurin staining based assay (reference value: 10.71 %). The format is functional.
Series [19] has as its system Leishmania braziliensis. As to the kind of experiment: Antileishmanial activity against Leishmania braziliensis MHOM/BR/75/M2904 amastigotes infected in […] cells assessed as cell viability at 1 uM incubated for 48 hrs by resazurin staining based assay (reference value: 10.71 %). The format is functional.

On to `COc1ccc(/C=C/C(=O)Oc2ccc3c(c2)C(=O)OC3)cc1`, for which the solubility entry in [1] was “Insoluble”.
For `O=C(/C=C/c1ccccc1)OCc1cn(Cc2ccc(OC(F)(F)F)cc2)nn1`, the Activity entry is “Non-Toxic” in series [2] and 77.39% in series [4]. For the same molecule, the outcome in [3] was inactive.
Take `C[C@@H]1[C@H](O)[C@@H](C)/C=C/C=C/C=C/C=C/C=C/C=C/C=C/[C@H](O[C@@H]2O[C@H](C)[C@@H](O)[C@H](N)[C@@H]2O)C[C@@H]2O[C@](O)(C[C@@H](O)C[C@@H](O)[C@H](O)CC[C@@H](O)C[C@@H](O)CC(=O)O[C@H]1C)C[C@H](O)[C@H]2C(=O)O` [AMPHOTERICIN B]: the Activity in series [4] is given as 98.25%; in series [5], “Non-Toxic”.
In the case of `O=C(/C=C/c1ccccc1)OCc1cn(Cc2ccccc2)nn1`, the values for the Activity entry in [2] and in series [4] were “Non-Toxic” and 19.91%, respectively. The outcome in [3] was inactive.
With `O=C(/C=C/c1ccccc1)OCc1cn(Cc2ccc(C(F)(F)F)cc2)nn1`, in [1], the solubility result is given as “Insoluble”.
On to `O=C(/C=C/c1ccccc1)OCCCc1cn(Cc2ccc(F)c(F)c2)nn1`, for which the Activity result in [2] was “Non-Toxic”; in series [4], 47.85%.
Regarding `O=C(/C=C/c1ccccc1)OCCCc1cn(Cc2ccc(Cl)cc2)nn1`, the Activity entry in [2] is “Non-Toxic”; in [4], 49.01%. Besides, the result in [3] was Active.
Turning to `O=C(/C=C/c1ccccc1)OCCCc1cn(Cc2ccccc2Br)nn1`, the results for the Activity result in series [2] and in series [4] were “Non-Toxic” and 57.32%, respectively.
On to `O=C(/C=C/c1ccccc1)OCc1cn(Cc2ccc([N+](=O)[O-])cc2)nn1`, for which the solubility result in [1] is “Insoluble”.
On to `COc1cc(/C=C/C(=O)Oc2ccc3c(c2)C(=O)OC3)cc(OC)c1OC`, for which the outcome in series [6], in series [3], in [13] and in series [17] was Active. The Activity entry in series [2] is on record as “Non-Toxic”; in series [7], 35.51%; in series [9], 19.71%; in [12], 74.54%; in [14], 47.12%; in series [4], 64.46 - 80.47%. Moreover, the Activity in series [16] amounted to 46.33%; in [18], 79.72%. Moreover, the IC50 in series [8] is 8.27 µM; in series [11] it was 7.58 µM; in [15], above 80 µM. Moreover, the selectivity ratio in series [10] is above 9.67.
As for `O=C(/C=C/c1ccccc1)OCc1cn(Cc2cc(Cl)ccc2Cl)nn1`, the results for the Activity result in [2] and in series [4] were “Non-Toxic” and 78.98%, respectively. For the same molecule, in series [3], the result was inactive.
`O=C(/C=C/c1ccccc1)OCc1cn(Cc2ccc(F)c(F)c2)nn1`: the Activity is 85.4% in [19]; “Non-Toxic” in series [2]; 79.77% in series [9]; 83.08% in series [12]; 95.13% in [14]; 68.6 - 86.32% in series [4]. The Activity in series [16] was 72.41%; in [18], 98.18%. For the same molecule, the values for the IC50 in series [11] and in series [15] were 3.05 µM and above 80 µM, respectively. In series [3], the outcome was inactive.
With `O=C(/C=C/c1ccccc1)OCCCc1cn(Cc2ccc(F)cc2)nn1`, the Activity entry is listed as “Non-Toxic” in [2] and 67.84% in [4].
On the same counts, the results for `COc1ccc(Cn2cc(CCCOC(=O)/C=C/c3ccccc3)nn2)cc1` are “Non-Toxic” and 60.48%.
For the molecule `O=C(/C=C/c1ccccc1)OCc1cn(Cc2ccc(Cl)cc2)nn1`, the solubility result in series [1] is given as “Insoluble”.
For the molecule `O=C(/C=C/c1ccc(Br)cc1)Oc1ccc2c(c1)C(=O)OC2`, the Activity entry in [2] was “Non-Toxic”; in [4], 50.14%. Moreover, the result in series [3] was Active.
Consider `O=C(/C=C/c1ccccc1)OCCCc1cn(Cc2ccccc2F)nn1`, for which the Activity result in [2] is given as “Non-Toxic”; in [4] it was 19.67%.
On the same counts, the results for `O=C(/C=C/c1ccc([N+](=O)[O-])cc1)Oc1ccc2c(c1)C(=O)OC2` are “Non-Toxic” and 59.54%.
For `O=C(/C=C/c1ccccc1)OCc1cn(Cc2ccc(Br)cc2)nn1`, the solubility result in series [1] is on record as “Insoluble”.
Same read-out and setting: with `O=C(/C=C/c1ccc(Cl)cc1)Oc1ccc2c(c1)C(=O)OC2` the entry was “Insoluble”.
`O=C(/C=C/c1ccccc1)OCCCc1cn(Cc2ccc(I)cc2)nn1`: the figures for the Activity result in series [2] and in series [4] were “Non-Toxic” and 52.07%, respectively. For the same molecule, the result in series [3] was Active.
On the same counts, the results for `O=C(/C=C/c1ccc(F)cc1)Oc1ccc2c(c1)C(=O)OC2` are “Non-Toxic”, 43.87% and “Active”.
For `COc1ccc(Cn2cc(COC(=O)/C=C/c3ccccc3)nn2)cc1`, the results for the Activity result in [2] and in series [4] were “Non-Toxic” and 76%, respectively. Also, the outcome in [3] was inactive.
In the same order, the values of `O=C(/C=C/c1ccccc1)OCc1cn(Cc2c(Cl)cc(Cl)cc2Cl)nn1` are “Non-Toxic”, 70.38% and “inactive”.
On the same counts, the results for `O=C(/C=C/c1ccccc1)OCCCc1cn(Cc2ccc([N+](=O)[O-])cc2)nn1` are “Non-Toxic”, 20.58% and “Active”.
In the same order, the values of `O=C(/C=C/c1ccccc1)OCCCc1cn(Cc2cc(Cl)ccc2Cl)nn1` are “Non-Toxic”, 45.74% and “Active”.
With `O=C(/C=C/c1ccccc1)OCCCc1cn(Cc2ccc(OC(F)(F)F)cc2)nn1`, the Activity entry in series [2] is “Non-Toxic”; in series [4], 65.84%. The outcome in series [3] was Active.
On the same counts, the results for `O=C(/C=C/c1ccccc1)OCCCc1cn(Cc2ccccc2)nn1` are “Non-Toxic”, 39.73% and “Active”.
Turning to `O=C(/C=C/c1ccccc1)OCCCc1cn(Cc2ccc(Br)cc2)nn1`, the values for the Activity result in series [2] and in series [4] were “Non-Toxic” and 45.1%, respectively. Also, the outcome in [3] was Active.
In the same order, the values of `O=C(/C=C/c1ccccc1)OCCCc1cn(Cc2ccc(C(F)(F)F)cc2)nn1` are “Non-Toxic”, 69.24% and “Active”.
As for `O=C(/C=C/c1ccccc1)OCc1cn(Cc2ccc(I)cc2)nn1`, the solubility entry in [1] was “Insoluble”.
As to `O=C(/C=C/c1ccccc1)OCc1cn(Cc2ccccc2Br)nn1`, the results for the Activity entry in series [2] and in series [4] were “Non-Toxic” and 80.12%, respectively. Moreover, the outcome in series [3] was inactive.
On the same counts, the results for `O=C(/C=C/c1ccccc1)OCc1cn(Cc2ccc(F)cc2)nn1` are “Non-Toxic”, 59.1% and “inactive”.
